{"source": "paper PMC4424388", "about": "(Mucosal Immunology, 2014)", "molecules": {"B1": {"name": "HD-5: synthetic oxidized human α-defensin 5 (peptide, UniProt Q01523 20-94, looked up)", "Defensin alpha 5": "ESLQERADEATTQKQSGEDNQDLAISFAGNGLSALRTSGSQARATCYCRTGRCATRESLSGVCEISGRLYRLCCR", "modifications": "Defensin-5"}}, "key": {"[1]": {"test_system": "Bif. adolescentis Ni3,29c", "assay": "Turbidity broth assay", "assay_type": "cell-based, Bifidobacterium adolescentis", "conditions": "higher peptide concentrations; causes apparent better growth in OD600", "procedure,_shortened": "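Overnight Bif. adolescentis Ni3,29c was washed twice in 10 mM sodium phosphate with 1% TSB. About 5×10^5 CFU/ml were exposed to peptide at 1.25–128 μg/ml, with 2 mM DTT where indicated, for 2 h at 37 °C in an anaerobic jar. 6% TSB was then added and A600 read at 24 and 48 h; change plotted against concentration. CFU counted in parallel on Columbia blood agar. Triplicate experiments, mean with s.e.m.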"}, "[2]": {"assay": "In vitro reduction assay, glutathione", "assay_type": "physicochemical", "conditions": "5 mM reduced glutathione, 100 mM sodium phosphate, 2 mM EDTA; RP-HPLC; Supplementary Figure 4"}, "[3]": {"test_system": "Bifidobacterium longum DSM 20219T", "assay": "Antimicrobial radial diffusion assay", "assay_type": "cell-based", "conditions": "1 μg peptide, 2 mM DTT, at least three experiments", "procedure,_shortened": "(§1)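 Log-phase bacteria washed and diluted to OD600 0.1. Gel: 10 mM sodium phosphate (pH 7.4 or 5.7), 0.3 mg/ml TSB powder, 1% low-EEO agarose, 0–2 mM DTT. Peptide (1 μg/μl stock in 0.01% acetic acid) pipetted into punched wells; overlay gel poured after 3 h. Inhibition-zone diameter read after up to 48 h; 2.5 mm (well/vehicle) means no activity. ≥3 experiments, mean with s.e.m.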"}, "[4]": {"test_system": "Bifidobacterium breve PZ 1343", "assay": "Antimicrobial radial diffusion assay", "assay_type": "cell-based", "conditions": "1 μg peptide, 2 mM DTT, at least three experiments", "procedure,_shortened": "as §1"}, "[5]": {"test_system": "Bifidobacterium adolescentis Ni3,29c", "assay": "Antimicrobial radial diffusion assay", "assay_type": "cell-based", "conditions": "1 μg peptide, 2 mM DTT, at least three experiments", "procedure,_shortened": "as §1"}, "glutaredoxin": {"test_system": "glutaredoxin", "assay": "In vitro reduction assay, glutaredoxin", "assay_type": "biochemical", "conditions": "3 μM glutaredoxin with 5 mM reduced glutathione; RP-HPLC; Supplementary Figure 4", "procedure,_shortened": "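Glutathione-based system: 5 mM reduced glutathione in 100 mM sodium phosphate with 2 mM EDTA, plus 3 μM active glutaredoxin or buffer only, incubated with oxidized peptide. Mixtures acidified with trifluoroacetic acid and analysed by RP-HPLC: C18 column, 15–45% acetonitrile (TFA-containing solvents) over 30 min at 25 °C and 0.8 ml/min.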"}, "[6]": {"assay": "Chemical reduction by DTT", "assay_type": "physicochemical", "conditions": "incubation extended to 3 h or DTT increased to 10 mM; data not shown"}, "[7]": {"test_system": "human TRX (with rat TRX reductase, NADPH)", "assay": "In vitro reduction assay, thioredoxin system", "assay_type": "biochemical", "conditions": "TRX increased to 6 μM or incubation prolonged to 60 min; data not shown"}, "[8]": {"test_system": "Streptococcus salivarius ssp thermophilus DSM20617", "assay": "Antimicrobial radial diffusion assay", "assay_type": "cell-based", "conditions": "1 μg peptide, 2 mM DTT, at least three experiments", "procedure,_shortened": "as §1"}, "[9]": {"test_system": "Lactobacillus acidophilus PZ 1138", "assay": "Antimicrobial radial diffusion assay", "assay_type": "cell-based", "conditions": "1 μg peptide, 2 mM DTT, at least three experiments", "procedure,_shortened": "as §1"}, "[10]": {"test_system": "(anaerobic) commensal gut bacteria", "assay": "Antimicrobial radial diffusion assay, bacteria not given", "assay_type": "cell-based", "conditions": "1 μg peptide, 2 mM DTT", "procedure,_shortened": "as §1"}, "[11]": {"test_system": "human TRX (with rat TRX reductase, NADPH)", "conditions": "cited from earlier work"}, "[12]": {"test_system": "Bif. adolescentis Ni3,29c", "assay": "Transmission electron microscopy of bacteria", "assay_type": "cell-based, Bifidobacterium adolescentis", "conditions": "TEM, 200 μg/ml peptide, 2 mM DTT, 2 h 37 °C, pH 7.4"}, "[13]": {"assay": "Retention of reduced status in buffer with DTT", "assay_type": "physicochemical", "conditions": "2 mM DTT in sodium phosphate buffer"}}, "note": "Where two headings read alike, the source gives them in different places.", "data": [{"molecule": "Human α-defensin 6 [HD-6]", "values": [{"measurement": "aggregation in the turbidity assay", "setting": "[1]", "value": "light-scattering aggregations"}, {"measurement": "reduction by glutathione", "setting": "[2]", "value": "did not lead to any reduction"}, {"measurement": "antibiotic activity, especially under reducing conditions", "setting": "[3]", "value": "inhibitory activity"}, {"measurement": "antibiotic activity, especially under reducing conditions", "setting": "[4]", "value": "inhibitory activity"}, {"measurement": "antibiotic activity, especially under reducing conditions", "setting": "[5]", "value": "inhibitory activity"}, {"measurement": "reduction by glutaredoxin", "setting": "glutaredoxin", "value": "did not lead to any reduction"}, {"measurement": "extent of reduction of disulfide bridges by DTT", "setting": "[6]", "value": "remarkably enhanced HD-6 reduction, but the oxidized form of the peptide could still be detected"}, {"measurement": "reduction by the TRX system", "setting": "[7]", "value": "not sufficient to completely reduce"}, {"measurement": "antibiotic activity, especially under reducing conditions", "setting": "[8]", "value": "inhibitory activity"}, {"measurement": "antibiotic activity, especially under reducing conditions", "setting": "[9]", "value": "inhibitory activity"}]}, {"molecule": "human β-defensin 1 (DHYNCVSSGGQCLYSACPIFTKIQGTCYRGKAKCCK; Beta-defensin 1; UniProt P60022 33-68, looked up) [hBD-1, reference compound]", "values": [{"measurement": "activity under reducing conditions against several bacteria", "setting": "[10]", "value": "increased activity"}, {"measurement": "reduction by the TRX system", "setting": "[11]", "value": "can also reduce"}]}, {"molecule": "ΔredHD-6: synthetic reduced truncated HD-6 (TCHCRRSCYSTEYSYGTCTVMGINHRFCCL; Defensin-6 reduced; UniProt Q01524 71-100, looked up, fragment)", "values": [{"measurement": "ultrastructural alterations of the bacterium", "setting": "[12]", "value": "disintegration of stainable intracellular structures"}, {"measurement": "time for which the peptide retained its completely reduced status", "setting": "[13]", "value": "at least 2 h"}]}, {"molecule": "B1", "values": [{"measurement": "reduction by the TRX system", "setting": "[11]", "value": "can also reduce"}]}]}
